Measured values from publication PMC12804367 (ESMO Open, 2025).

Tests used:
[1] = tested on: patients with advanced or metastatic solid tumors; assay: Safety, tolerability and DLTs; assay type: in vivo, human
Outline: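 3 + 3 escalation starting at 16 mg/day once daily or 24 mg/day intermittent (4 days on/3 days off) in 21-day cycles. AEs graded by CTCAE v5.0. DLTs were selected lab abnormalities or AEs at least possibly drug-related during cycle 1, assessed in patients with a DLT or ≥80% of planned doses taken.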

[2] = tested on: advanced or metastatic solid tumors; assay: Antitumor activity per RECIST v1.1; assay type: in vivo, human
Outline: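 Open-label, single-arm, 3 + 3 dose-escalation lead-in. Adults with advanced or metastatic solid tumors that had progressed on standard therapy and had ≥1 lesion per RECIST v1.1. Test compound given once daily (16 or 20 mg) or 4 days on/3 days off (24 or 28 mg) in 21-day cycles until progression or toxicity. Response, DCR and PFS were assessed in all dosed patients, with 95% CI.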

[3] = tested on: refractory gastrointestinal cancers / advanced solid tumors; settings: cited from earlier work
[4] = tested on: patients with advanced solid tumors; settings: all patients; cited from earlier work
[5] = dose escalation intermittent 28 mg (n = 3)
[6] = dose escalation intermittent total (n = 7), any grade
[7] = dose escalation intermittent total (n = 7), grade ≥3
[8] = dose escalation o.d. 16 mg (n = 3)
[9] = dose escalation o.d. 20 mg (n = 6)
[10] = dose escalation o.d. total (n = 9), any grade
[11] = dose escalation o.d. total (n = 9), grade ≥3
[12] = two intermittent dosing groups (n = 7)
[13] = one patient, germline PTEN mutation, metaplastic breast cancer, 20 mg o.d.

C[C@]1(O)C[C@@](N)(c2ccc(-c3nc4n(c3-c3ccccc3)COc3ccncc3-4)cc2)C1 [TAS-117]
TRAE: Rash ([1]; dose escalation intermittent 24 mg (n = 4)): 2 (50.0) n (%) | Patients with any TRAE [1, 5]: 3 (100) n (%) | TRAE: Decreased appetite [1, 5]: 2 (66.7) n (%) | TRAE: Fatigue [1, 5]: 2 (66.7) n (%) | TRAE: Hyperglycemia [1, 5]: 2 (66.7) n (%) | TRAE: Pruritus [1, 5]: 2 (66.7) n (%) | TRAE: Rash [1, 5]: 2 (66.7) n (%) | TRAE: Rash maculopapular [1, 5]: 1 (33.3) n (%) | TRAE: Stomatitis [1, 5]: 3 (100) n (%) | Patients with any TRAE [1, 6]: 5 (71.4) n (%) | TRAE: Decreased appetite [1, 6]: 2 (28.6) n (%) | TRAE: Diarrhea [1, 6]: 1 (14.3) n (%) | TRAE: Fatigue [1, 6]: 4 (57.1) n (%) | TRAE: Hyperglycemia [1, 6]: 3 (42.9) n (%) | TRAE: Nausea [1, 6]: 1 (14.3) n (%) | TRAE: Pruritus [1, 6]: 4 (57.1) n (%) | TRAE: Rash [1, 6]: 4 (57.1) n (%) | TRAE: Rash maculopapular [1, 6]: 1 (14.3) n (%) | TRAE: Stomatitis [1, 6]: 3 (42.9) n (%) | Patients with any TRAE [1, 7]: 3 (42.9) n (%) | TRAE: Hyperglycemia [1, 7]: 1 (14.3) n (%) | TRAE: Rash [1, 7]: 1 (14.3) n (%) | TRAE: Rash maculopapular [1, 7]: 1 (14.3) n (%) | TRAE: Stomatitis [1, 7]: 2 (28.6) n (%) | Patients with any TRAE [1, 8]: 2 (66.7) n (%) | TRAE: Hyperglycemia [1, 8]: 1 (33.3) n (%) | TRAE: Rash [1, 8]: 2 (66.7) n (%) | Patients with any TRAE [1, 9]: 6 (100) n (%) | TRAE: Decreased appetite [1, 9]: 1 (16.7) n (%) | TRAE: Diarrhea [1, 9]: 2 (33.3) n (%) | TRAE: Fatigue [1, 9]: 2 (33.3) n (%) | TRAE: Hyperglycemia [1, 9]: 1 (16.7) n (%) | TRAE: Nausea [1, 9]: 1 (16.7) n (%) | TRAE: Pruritus [1, 9]: 1 (16.7) n (%) | TRAE: Rash [1, 9]: 4 (66.7) n (%) | TRAE: Rash maculopapular [1, 9]: 1 (16.7) n (%) | Patients with any TRAE [1, 10]: 8 (88.9) n (%) | TRAE: Decreased appetite [1, 10]: 1 (11.1) n (%) | TRAE: Diarrhea [1, 10]: 2 (22.2) n (%) | TRAE: Fatigue [1, 10]: 2 (22.2) n (%) | TRAE: Hyperglycemia [1, 10]: 2 (22.2) n (%) | TRAE: Nausea [1, 10]: 1 (11.1) n (%) | TRAE: Pruritus [1, 10]: 1 (11.1) n (%) | TRAE: Rash [1, 10]: 6 (66.7) n (%) | TRAE: Rash maculopapular [1, 10]: 1 (11.1) n (%) | Patients with any TRAE [1, 11]: 5 (55.6) n (%) | TRAE: Fatigue [1, 11]: 1 (11.1) n (%) | TRAE: Rash [1, 11]: 2 (22.2) n (%) | TRAE: Rash maculopapular [1, 11]: 1 (11.1) n (%) | Patients who experienced a DLT ([1]; dose-escalation part, assessable patients (n = 16), cycle 1): three | TEAEs leading to death ([1]; either dosing regimen): No TEAEs leading to death | Patients with dose interruption due to an AE ([1]; intermittent dosing groups): 57.1% | Patients with dose reductions due to an AE ([1]; intermittent dosing groups): 42.9% | Patients with treatment discontinued due to a TRAE ([1]; intermittent dosing groups, grade 3 skin exfoliation at 28 mg): 14.3% | Patients with treatment-related serious AEs ([1]; o.d. dosing groups, all at 20 mg o.d.): three | Patients with AEs leading to dose interruptions ([1]; o.d. dosing regimen): 66.7% | Patients with AEs leading to dose reductions ([1]; o.d. dosing regimen): 0% | TRAE: Diarrhea ([1]; o.d. dosing regimen (n = 9)): 22.2% | TRAE: Fatigue ([1]; o.d. dosing regimen (n = 9)): 22.2% | TRAE: Hyperglycemia ([1]; o.d. dosing regimen (n = 9)): 22.2% | TRAE: Rash ([1]; o.d. dosing regimen (n = 9)): 66.7% | Grade ≥3 TRAE: stomatitis [1, 12]: 28.6% | Grade ≥3 TRAEs [1, 12]: 42.9% | TRAE: Decreased appetite [1, 12]: 28.6% | TRAE: Fatigue [1, 12]: 57.1% | TRAE: Hyperglycemia [1, 12]: 42.9% | TRAE: Pruritus [1, 12]: 57.1% | TRAE: Rash [1, 12]: 57.1% | TRAE: Stomatitis [1, 12]: 42.9% | Median PFS ([2]; all cohorts, 95% CI 1.3-3.5 months): 2.7 months | DCR ([2]; all patients, 95% CI 18.4% to 67.1%): 41.2% | Patients with stable disease as best response ([2]; o.d. dosing, all at 20 mg): three | Best overall response [2, 13]: stable disease | Duration of stable disease / treatment, ongoing at data cut-off [2, 13]: 19.1 months | Duration of stable disease / treatment as of manuscript drafting ([2]; one patient, germline PTEN mutation, metaplastic breast cancer, ongoing): > 3 years | Objective response (RECIST v1.1, investigator assessment) ([2]; patients assessed, n = 15, dose escalation (all-comers)): None and no patients having a confirmed response | Patients who achieved a partial response ([3]; PIK3CA-mutant ovarian cancer): 1 patient | Antitumor activity and toxicity ([3]; patients with refractory gastrointestinal cancers): limited antitumor activity and manageable toxicity | Tolerability of 24-mg o.d. dose level [4]: intolerable skin toxicities
